Among the data in article PMC4210126 (ACS Chemical Neuroscience, 2014) are LipE and logD values, retold here.

The structures appear in SMILES notation.

The target in one data set is human HAB TSPO (Homo sapiens, UniProt P30536). Format: binding. As to conditions: pKi – logD for human cerebellum HAB.
The next data set can be described thus: Measurement of LogD. In kind it is physicochemical. As to conditions: n-octanol/sodium phosphate buffer, pH 7.4. In outline:
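Partition of each carbon-11-labelled test compound between n-octanol and sodium phosphate buffer (pH 7.4), run at room temperature. Radioactivity distribution between the phases gives logD.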

human HAB TSPO, sequence (P30536 whole entry): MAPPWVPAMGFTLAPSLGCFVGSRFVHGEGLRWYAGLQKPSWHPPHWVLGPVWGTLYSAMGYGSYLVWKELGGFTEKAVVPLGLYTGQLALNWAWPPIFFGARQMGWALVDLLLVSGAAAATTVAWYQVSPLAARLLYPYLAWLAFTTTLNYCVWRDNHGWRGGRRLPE

Compound `CCC(C)N(C)C(=O)c1cc2ccccc2c(-c2ccccc2Cl)n1` (centres unmarked) [Ligand 1] returned a LipE on human HAB TSPO of 4.37. For the same compound, in “Measurement of LogD”, the logD came out at 3.97 ± 0.18.
